tested on: A549; test: Ratio of 5-Fu IC50 to compound IC50 for human A549 cells after 48 hrs by MTT assay; format: functional; conditions: not given

| SMILES | Ratio IC50 |
| --- | --- |
| COc1ccc2c(=O)c(/C=C/C(=O)Nc3cccc(Cl)c3)coc2c1 | 12 |

tested on: A549; test: Growth inhibition of human A549 cells after 48 hrs by MTT assay; format: functional, cell-based; conditions: A549, 48 h
Method in brief: (§1)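 Cells seeded at 8000/well, treated 24 h later in duplicate with a range of concentrations (DMSO stock 10 g/L diluted in fresh medium), 48 h at 37 °C, 5% CO2. MTT (5 mg/ml in PBS) added for 4 h, formazan dissolved in DMSO, absorbance read at 570 nm. IC50 is the concentration giving 50% survival.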

| IC50 | SMILES |
| --- | --- |
| 18.9 µM | COc1ccc2c(=O)c(/C=C/C(=O)NCCc3ccc(F)cc3)coc2c1 |
| 17.4 µM | Cc1ccc(CNC(=O)/C=C/c2coc3cc(O)ccc3c2=O)cc1 |
| > 100 µM | COc1ccc(CNC(=O)/C=C/c2coc3cc(O)ccc3c2=O)cc1 |
| 6.84 µM | O=C(/C=C/c1coc2cc(O)ccc2c1=O)NCCc1ccc(F)cc1 |

Further lines, the molecule ahead of its results:

| SMILES | IC50 |
| --- | --- |
| O=C(/C=C/c1coc2cc(O)ccc2c1=O)NCc1ccc(F)cc1F | 6.61 µM |
| COc1ccc2c(=O)c(/C=C/C(=O)Nc3cccc(Cl)c3)coc2c1 | 0.47 µM |
| COc1ccc2c(=O)c(/C=C/C(=O)Nc3ccc(Cl)cc3)coc2c1 | > 100 µM |

tested on: Hepatitis B virus; test: Antiviral activity against HBV infected in human HepG2(2.2.15) cells assessed as inhibition of viral replication after 9 days by fluorescence PCR method; format: functional, organism-based; conditions: HepG2 2.2.15, 216 h
Method in brief: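 HepG2 2.2.15 cells given a range of compound concentrations for nine days; HBV DNA quantified by fluorescence PCR. IC50 taken as the concentration giving 50% inhibition of HBV DNA replication.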

| IC50 | SMILES |
| --- | --- |
| > 100 µM | COc1ccc2c(=O)c(/C=C/C(=O)NCCc3ccc(F)cc3)coc2c1 |
| 14.2 µM | Cc1ccc(CNC(=O)/C=C/c2coc3cc(O)ccc3c2=O)cc1 |
| 4.7 µM | COc1ccc(CNC(=O)/C=C/c2coc3cc(O)ccc3c2=O)cc1 |
| > 100 µM | O=C(/C=C/c1coc2cc(O)ccc2c1=O)NCCc1ccc(F)cc1 |

The remaining lines, values behind:

| SMILES | IC50 |
| --- | --- |
| O=C(/C=C/c1coc2cc(O)ccc2c1=O)NCc1ccc(F)cc1F | 23.3 µM |
| COc1ccc2c(=O)c(/C=C/C(=O)Nc3cccc(Cl)c3)coc2c1 | > 100 µM |
| COc1ccc2c(=O)c(/C=C/C(=O)Nc3ccc(Cl)cc3)coc2c1 | 67.5 µM |

tested on: not listed separately; test: Selectivity index, ratio of CC50 for human HepG2(2.2.15) cells to IC50 for HBV infected in human HepG2(2.2.15) cells assessed as inhibition of viral replication; format: functional; conditions: not given
Method in brief: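 Selectivity index calculated as CC50 in HepG2 2.2.15 cells (MTT, 9-day exposure) divided by IC50 for HBV DNA reduction measured by fluorescence PCR after 9 days.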

| SMILES | Ratio CC50/IC50 |
| --- | --- |
| Cc1ccc(CNC(=O)/C=C/c2coc3cc(O)ccc3c2=O)cc1 | 35.31 |
| COc1ccc(CNC(=O)/C=C/c2coc3cc(O)ccc3c2=O)cc1 | 152.76 |
| O=C(/C=C/c1coc2cc(O)ccc2c1=O)NCc1ccc(F)cc1F | 20.16 |
| COc1ccc2c(=O)c(/C=C/C(=O)Nc3ccc(Cl)cc3)coc2c1 | 4.03 |

tested on: not listed separately; test: Growth inhibition of human L02 cells after 48 hrs by MTT assay; format: functional, cell-based; conditions: L02, 48 h; method in brief: as §1

| SMILES | IC50 |
| --- | --- |
| COc1ccc2c(=O)c(/C=C/C(=O)NCCc3ccc(F)cc3)coc2c1 | > 200 µM |
| Cc1ccc(CNC(=O)/C=C/c2coc3cc(O)ccc3c2=O)cc1 | > 200 µM |
| COc1ccc(CNC(=O)/C=C/c2coc3cc(O)ccc3c2=O)cc1 | > 200 µM |
| O=C(/C=C/c1coc2cc(O)ccc2c1=O)NCc1ccc(F)cc1F | > 200 µM |
| O=C(/C=C/c1coc2cc(O)ccc2c1=O)NCCc1ccc(F)cc1 | > 200 µM |
| COc1ccc2c(=O)c(/C=C/C(=O)Nc3cccc(Cl)c3)coc2c1 | > 200 µM |
| COc1ccc2c(=O)c(/C=C/C(=O)Nc3ccc(Cl)cc3)coc2c1 | > 200 µM |

tested on: not listed separately; test: Cytotoxicity against human HepG2(2.2.15) cells compound treated for 48 hrs followed by incubation for 9 days by MTT assay; format: cell-based; conditions: not given
Method in brief: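 HepG2 2.2.15 cells kept 48 h in plates before adding compounds (DMSO stocks serially diluted in medium), then incubated at 37 °C for 9 days. Media-only wells as blank. MTT (5 g/L) added 4 h before lysis in 10% SDS/50% DMF, pH 7.2; OD at 570 nm gives percent cell death; CC50 derived.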

| SMILES | CC50 at 48 h |
| --- | --- |
| COc1ccc2c(=O)c(/C=C/C(=O)NCCc3ccc(F)cc3)coc2c1 | 786 µM |
| Cc1ccc(CNC(=O)/C=C/c2coc3cc(O)ccc3c2=O)cc1 | 501 µM |
| COc1ccc(CNC(=O)/C=C/c2coc3cc(O)ccc3c2=O)cc1 | 718 µM |
| O=C(/C=C/c1coc2cc(O)ccc2c1=O)NCc1ccc(F)cc1F | 470 µM |
| O=C(/C=C/c1coc2cc(O)ccc2c1=O)NCCc1ccc(F)cc1 | 102 µM |
| COc1ccc2c(=O)c(/C=C/C(=O)Nc3cccc(Cl)c3)coc2c1 | 1100 µM |
| COc1ccc2c(=O)c(/C=C/C(=O)Nc3ccc(Cl)cc3)coc2c1 | 272 µM |

tested on: not listed separately; test: Selectivity index, ratio of CC50 for human HepG2(2.2.15) cells to IC50 for HBV infected in human HepG2(2.2.15) cells assessed as inhibition of HBsAg production; format: functional; conditions: not given
Method in brief: (§2)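 Selectivity index calculated as CC50 in HepG2 2.2.15 cells (MTT, 9-day exposure) divided by IC50 for HBeAg or HBsAg reduction (ELISA of 9-day supernatants).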

| SMILES | Ratio CC50/IC50 |
| --- | --- |
| COc1ccc2c(=O)c(/C=C/C(=O)NCCc3ccc(F)cc3)coc2c1 | 53.64 |
| Cc1ccc(CNC(=O)/C=C/c2coc3cc(O)ccc3c2=O)cc1 | 30.27 |
| COc1ccc(CNC(=O)/C=C/c2coc3cc(O)ccc3c2=O)cc1 | 70.25 |
| O=C(/C=C/c1coc2cc(O)ccc2c1=O)NCc1ccc(F)cc1F | 32.34 |
| O=C(/C=C/c1coc2cc(O)ccc2c1=O)NCCc1ccc(F)cc1 | 7.03 |
| COc1ccc2c(=O)c(/C=C/C(=O)Nc3ccc(Cl)cc3)coc2c1 | 2.96 |

tested on: not listed separately; test: Growth inhibition of human QGY7701 cells after 48 hrs by MTT assay; format: functional; conditions: QGY7701, 48 h; method in brief: as §1

| SMILES | IC50 |
| --- | --- |
| COc1ccc2c(=O)c(/C=C/C(=O)NCCc3ccc(F)cc3)coc2c1 | 24.8 µM |
| Cc1ccc(CNC(=O)/C=C/c2coc3cc(O)ccc3c2=O)cc1 | 24.9 µM |
| COc1ccc(CNC(=O)/C=C/c2coc3cc(O)ccc3c2=O)cc1 | 10 µM |
| O=C(/C=C/c1coc2cc(O)ccc2c1=O)NCc1ccc(F)cc1F | > 100 µM |
| O=C(/C=C/c1coc2cc(O)ccc2c1=O)NCCc1ccc(F)cc1 | > 100 µM |
| COc1ccc2c(=O)c(/C=C/C(=O)Nc3cccc(Cl)c3)coc2c1 | > 100 µM |
| COc1ccc2c(=O)c(/C=C/C(=O)Nc3ccc(Cl)cc3)coc2c1 | > 100 µM |

tested on: Hepatitis B virus; test: Antiviral activity against HBV infected in human HepG2(2.2.15) cells assessed as inhibition of HBsAg production after 9 days by ELISA; format: functional, organism-based; conditions: HepG2 2.2.15, 216 h
Method in brief: (§3)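 HepG2 2.2.15 cells (HBV-producing) given a range of compound concentrations for nine days; culture supernatants collected and HBsAg or HBeAg levels measured by ELISA. IC50 taken as the concentration giving 50% inhibition of antigen level.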

| IC50 | SMILES |
| --- | --- |
| 14.7 µM | COc1ccc2c(=O)c(/C=C/C(=O)NCCc3ccc(F)cc3)coc2c1 |
| 16.5 µM | Cc1ccc(CNC(=O)/C=C/c2coc3cc(O)ccc3c2=O)cc1 |
| 10.2 µM | COc1ccc(CNC(=O)/C=C/c2coc3cc(O)ccc3c2=O)cc1 |
| 14.6 µM | O=C(/C=C/c1coc2cc(O)ccc2c1=O)NCCc1ccc(F)cc1 |

Second part, the molecule before the results:

| SMILES | IC50 |
| --- | --- |
| O=C(/C=C/c1coc2cc(O)ccc2c1=O)NCc1ccc(F)cc1F | 14.5 µM |
| COc1ccc2c(=O)c(/C=C/C(=O)Nc3cccc(Cl)c3)coc2c1 | > 100 µM |
| COc1ccc2c(=O)c(/C=C/C(=O)Nc3ccc(Cl)cc3)coc2c1 | 91.7 µM |

tested on: HeLa; test: Growth inhibition of human HeLa cells after 48 hrs by MTT assay; format: functional, cell-based; conditions: not given; method in brief: as §1

| IC50 | SMILES |
| --- | --- |
| > 100 µM | COc1ccc2c(=O)c(/C=C/C(=O)NCCc3ccc(F)cc3)coc2c1 |
| > 100 µM | Cc1ccc(CNC(=O)/C=C/c2coc3cc(O)ccc3c2=O)cc1 |
| > 100 µM | COc1ccc(CNC(=O)/C=C/c2coc3cc(O)ccc3c2=O)cc1 |
| > 100 µM | O=C(/C=C/c1coc2cc(O)ccc2c1=O)NCCc1ccc(F)cc1 |

Further lines, the molecule ahead of its results:

| SMILES | IC50 |
| --- | --- |
| O=C(/C=C/c1coc2cc(O)ccc2c1=O)NCc1ccc(F)cc1F | > 100 µM |
| COc1ccc2c(=O)c(/C=C/C(=O)Nc3cccc(Cl)c3)coc2c1 | 11.8 µM |
| COc1ccc2c(=O)c(/C=C/C(=O)Nc3ccc(Cl)cc3)coc2c1 | > 100 µM |

tested on: Hepatitis B virus; test: Antiviral activity against HBV infected in human HepG2(2.2.15) cells assessed as inhibition of HBeAg production after 9 days by ELISA; format: functional, organism-based; conditions: HepG2 2.2.15, 216 h; method in brief: as §3

| IC50 | SMILES |
| --- | --- |
| 14.7 µM | COc1ccc2c(=O)c(/C=C/C(=O)NCCc3ccc(F)cc3)coc2c1 |
| 19.1 µM | Cc1ccc(CNC(=O)/C=C/c2coc3cc(O)ccc3c2=O)cc1 |
| 2.34 µM | COc1ccc(CNC(=O)/C=C/c2coc3cc(O)ccc3c2=O)cc1 |
| 15.4 µM | O=C(/C=C/c1coc2cc(O)ccc2c1=O)NCCc1ccc(F)cc1 |

The next lines start with the molecule.

| SMILES | IC50 |
| --- | --- |
| O=C(/C=C/c1coc2cc(O)ccc2c1=O)NCc1ccc(F)cc1F | 12.3 µM |
| COc1ccc2c(=O)c(/C=C/C(=O)Nc3cccc(Cl)c3)coc2c1 | > 100 µM |
| COc1ccc2c(=O)c(/C=C/C(=O)Nc3ccc(Cl)cc3)coc2c1 | 20.9 µM |

tested on: not listed separately; test: Selectivity index, ratio of CC50 for human HepG2(2.2.15) cells to IC50 for HBV infected in human HepG2(2.2.15) cells assessed as inhibition of HBeAg production; format: functional; conditions: not given; method in brief: as §2

| SMILES | Ratio CC50/IC50 |
| --- | --- |
| COc1ccc2c(=O)c(/C=C/C(=O)NCCc3ccc(F)cc3)coc2c1 | 53.45 |
| Cc1ccc(CNC(=O)/C=C/c2coc3cc(O)ccc3c2=O)cc1 | 26.16 |
| COc1ccc(CNC(=O)/C=C/c2coc3cc(O)ccc3c2=O)cc1 | 306.82 |
| O=C(/C=C/c1coc2cc(O)ccc2c1=O)NCc1ccc(F)cc1F | 38.05 |
| O=C(/C=C/c1coc2cc(O)ccc2c1=O)NCCc1ccc(F)cc1 | 6.64 |
| COc1ccc2c(=O)c(/C=C/C(=O)Nc3ccc(Cl)cc3)coc2c1 | 12.97 |

tested on: Huh-7; test: Growth inhibition of human HuH7 cells after 48 hrs by MTT assay; format: functional, cell-based; conditions: Huh-7, 48 h; method in brief: as §1

| IC50 | SMILES |
| --- | --- |
| 29.2 µM | COc1ccc2c(=O)c(/C=C/C(=O)NCCc3ccc(F)cc3)coc2c1 |
| > 100 µM | Cc1ccc(CNC(=O)/C=C/c2coc3cc(O)ccc3c2=O)cc1 |
| 8.43 µM | COc1ccc(CNC(=O)/C=C/c2coc3cc(O)ccc3c2=O)cc1 |
| > 100 µM | O=C(/C=C/c1coc2cc(O)ccc2c1=O)NCCc1ccc(F)cc1 |

Further lines, the molecule ahead of its results:

| SMILES | IC50 |
| --- | --- |
| O=C(/C=C/c1coc2cc(O)ccc2c1=O)NCc1ccc(F)cc1F | > 100 µM |
| COc1ccc2c(=O)c(/C=C/C(=O)Nc3cccc(Cl)c3)coc2c1 | > 100 µM |
| COc1ccc2c(=O)c(/C=C/C(=O)Nc3ccc(Cl)cc3)coc2c1 | 37.1 µM |
